NR2E3 ag-1 – activates human photoreceptor nuclear receptor NR2E3. Q9Y5X4. hit rate 0.12% among 320,000. GST-NR2E3/biotin-RetCOR TR-FRET, 1536-well. inhibition of corepressor binding, % at 4.78 µM;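 active = percent inhibition above the cutoff of mean plus 3 SD of all tested compounds, set per screening campaign, cut at about 20% in these data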;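 also: 0% = DMSO wells and 100% = biotin wells as full block of FRET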
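Material: NR2E3–RetCOR corepressor complex / Incubation: Compound–protein incubation for 5 h at 4 °C / Dosing: compound at 4.8 µM, single dose / Detection: time-resolved FRET / Benchmarks: high control biotin, low control 0.6% DMSO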
NR2F2 inh – NR2F2 (human) inhibition, primary screen | hit rate 0.7% among 370,000 | P24468 | HEK293T NGFI-A luciferase reporter, luminescence | AID 686940 | inhibition, % at 8.6 µM;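 active = inhibition above a per-plate cutoff, mean inhibition of test wells between control levels plus 3 SD, cut at about 38% in these data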;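 also: cells cotransfected with COUP-TFII expression vector driving the NGFI-A reporter; 0% = median of COUP-TF2 test wells and 100% = reporter-only cells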
Target sequence (P24468 whole entry, looked up): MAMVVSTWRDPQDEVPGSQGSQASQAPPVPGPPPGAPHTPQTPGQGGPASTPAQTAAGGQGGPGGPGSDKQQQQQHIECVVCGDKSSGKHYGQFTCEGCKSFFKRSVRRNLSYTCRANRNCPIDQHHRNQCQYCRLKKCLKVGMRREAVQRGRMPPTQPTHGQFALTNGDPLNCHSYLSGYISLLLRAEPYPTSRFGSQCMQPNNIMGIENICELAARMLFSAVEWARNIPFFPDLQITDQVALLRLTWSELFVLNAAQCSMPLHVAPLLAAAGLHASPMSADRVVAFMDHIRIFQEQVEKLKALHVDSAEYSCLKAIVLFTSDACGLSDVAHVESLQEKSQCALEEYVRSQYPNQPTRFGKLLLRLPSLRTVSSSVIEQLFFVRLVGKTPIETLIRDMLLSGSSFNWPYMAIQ
NR2E3 ag-2 – activates human NR2E3 receptor. Q9Y5X4. CHO-S Gal4-NCOR/VP16-NR2E3 two-hybrid, luciferase. inhibition of corepressor binding, % at 3.98 µM. hit rate 0.35% among 360,000. AID 602229;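 active = inhibition above the mean of all tested compounds plus 3 SD, cut at about 70% in these data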;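 also: 0% = DMSO with NR2E3 transfected cells and 100% = cells lacking NR2E3 construct; higher means lower luciferase signal from less NR2E3 corepressor binding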
GalR3 antag – blocks the human galanin receptor 3; O60755; HEK293 GalR3-CNG cAMP membrane potential fluorescence; galR3 body fused to GalR1 C-terminus; inhibition, % at 3 µM; hit rate 0.44% among 360,000;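 active = inhibition above the screen-wide average plus 3 SD, cut at about 13% in these data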;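 also: forskolin and galanin both at EC90 stimulate the cells; cAMP rise reported by CNG channel membrane potential dye signal; 0% = forskolin plus galanin with DMSO and 100% = forskolin alone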
Target sequence (O60755 1-299 limits assumed): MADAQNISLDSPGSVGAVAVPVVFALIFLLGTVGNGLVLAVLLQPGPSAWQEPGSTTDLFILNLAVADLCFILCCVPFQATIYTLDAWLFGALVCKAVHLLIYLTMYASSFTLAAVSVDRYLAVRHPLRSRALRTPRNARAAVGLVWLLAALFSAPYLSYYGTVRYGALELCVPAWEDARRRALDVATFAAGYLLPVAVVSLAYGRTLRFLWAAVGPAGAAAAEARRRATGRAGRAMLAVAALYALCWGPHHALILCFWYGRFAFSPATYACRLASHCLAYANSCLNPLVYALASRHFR
SMARCA2 act – increases SMARCA2 function in MMTV reporter cells | hit rate 1% among 370,000 | AID 652017 | activation, % at 9.1 µM | MG213 cells, MMTV-luciferase reporter, dexamethasone, overnight; in the data active = activation above about 7.8%;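 also: 0% = vehicle wells and 100% = reference activator wells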
SMARCA2 act conf – SMARCA2 activation, confirmation screen; activation, % at 9.1 µM; AID 652260; hit rate 30% among 3,500; MG213 cells, MMTV-luciferase with dexamethasone, luminescence, overnight; MG213 cells expressing E1A, Rb sequestered; DMSO wells 0%, reference activator 100%; shares compounds with SMARCA2 act;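 active = activation above its plate's cutoff, the mean activation of tested wells plus 3 SD, cut at about 7.9% in these data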
VP16 Luc act – GAL4-VP16 reporter activation counter-screen. hit rate 41% among 3,500. shares compounds with SMARCA2 act. HEK293 GAL4-VP16 pG5luc reporter, luciferase luminescence; scaled: DMSO wells 0%, SAHA wells 100%. activation, % at 9.1 µM;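 active = activation above the solvent-only control well mean plus 3 SD, averaged across control plates, cut at about 5.2% in these data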
* hit, by the source's call; . = not tested or not shown. Compounds with a hit are over-represented: about 2.2% of the library has one in this group of screens.

SMILES	NR2E3 ag-1	NR2F2 inh	NR2E3 ag-2	GalR3 antag	SMARCA2 act	SMARCA2 act conf	VP16 Luc act
Cc1ccccc1NC(=S)c1ccc2ccccc2n1	0.3	-23.1	-34.6	-6.8	8.2*	16.0*	7.6*
CCOC(=O)c1[nH]c2cc(OC)c(OC)cc2c1NC(=O)c1nonc1C	5.6	-11.9	6.9	-1.9	9.9*	-1.9	-1.8
COc1ccc(OC)c(S(=O)(=O)N2CCCC(C(=O)Nc3c(C)n(C)n(-c4ccccc4)c3=O)C2)c1 (centres undefined)	.	-3.1	.	.	-2.2	.	.
Cc1ccc2nc(C)c3c(c2c1)OC(C(C)(Cl)Br)C3 (centres undefined)	-3.9	16.3	-4.2	-9.5	-5.0	.	.
CCOC(=O)c1c(CN(C)C)n(C)c2c(O)c(N=NC(N)=O)c3ccc(Br)cc3c12	0.7	22.2	-64.7	-7.5	9.1*	2.7	6.3*
O=c1c2ccccc2nc2n1CCc1c-2[nH]c2ccccc12	1.1	-47.7	-103.9	6.3	16.4*	8.4*	9.3*
Cn1cc(C2(c3c[nH]c4ccccc34)CCN(C(=O)OC(C)(C)C)CC2)c2ccccc21	.	-5.9	.	.	-3.2	.	.
O=C1NC(=O)/C(=C\c2ccc(OCc3cccc(C(=O)O)c3)c(Cl)c2)N1	0.8	-35.9	-237.2	-5.3	9.0*	7.5	8.4*
CCc1ccc(S(=O)(=O)NCCc2cn3cccc(C)c3n2)s1	-2.1	-18.9	-16.2	5.4	8.1*	-0.4	0.0
C/C(=N\NC(=O)c1cccs1)c1ccncc1	-2.2	-47.5	-113.9	0.1	9.5*	3.6	0.7
Cc1nc2cc3nc(C)sc3cc2s1	0.1	-25.2	-88.0	-2.5	9.0*	8.7*	6.7*
CCN1CCN(Cc2ccc(NC(=O)c3cc(NC(=O)c4cncc(-c5cccs5)c4)cc(OC)c3)cc2C(F)(F)F)CC1	-2.2	18.2	-4.8	-1.7	11.2*	5.2	1.5
Oc1ccc(-c2nccc(-c3ccccn3)n2)cc1	1.2	-40.5	-94.9	-9.9	10.2*	7.6	8.1*
CCOc1cc(/C=N/Nc2ncnc(Cl)c2N)ccc1O	-6.9	3.6	-53.8	0.3	-0.9	.	.
COC(=O)[C@]12C[C@H](CC(=O)NCC3CCCCC3)C(=O)N(Cc3cccc4ccccc34)C1=C[C@H](COCc1ccccc1)O[C@@H]2C	.	4.3	.	.	-2.3	.	.
Cc1ccc(NC2=C(Cl)C(=O)OC2OC(C)C)cc1 (centres undefined)	-1.0	-14.3	-8.1	-3.3	-2.1	.	.
Nc1c(C(=O)NCC(O)c2ccccc2)cnn1-c1ccccc1 (centres undefined)	.	-28.1	.	.	4.6	.	.
O=C(Cc1ccccc1F)Nc1nc(-c2cccs2)cs1	-1.1	-16.4	-72.0	-5.0	2.0	.	.
COc1ccc(-c2cc(C)no2)cc1S(=O)(=O)Nc1ccc(NC(C)=O)cc1	-2.7	6.0	-11.3	-10.3	8.7*	-2.2	1.9
Cc1ccc(CNC(=O)Nc2ccccc2)cc1	0.3	-25.8	-88.2	-1.4	8.7*	5.2	11.3*
COc1ccc(OCc2cccc(C(=O)NN)c2)cc1	-0.7	-52.0	-210.5	-1.6	12.5*	9.4*	16.2*
CC12CCC3c4ccc(OCCCO)c([N+](=O)[O-])c4CCC3C1CCC2=O (centres undefined)	.	-14.7	.	-8.3	-3.8	.	.
C/C(=N\NC(=O)c1cnccn1)c1ccc([N+](=O)[O-])cc1	5.4	-12.6	0.9	-5.1	9.6*	3.9	2.8
Cn1cnc2c(SCc3ccccc3)ncnc21	.	-16.4	-48.2	2.1	9.7*	5.7	4.6
CCOC(=O)[C@@]12CCC3=C1N(CCC3)C(=O)[C@H](CC(=O)NCC13CC4CC(CC(C4)C1)C3)C2	.	4.1	.	.	-2.3	.	.
SMILES	NR2E3 ag-1	NR2F2 inh	NR2E3 ag-2	GalR3 antag	SMARCA2 act	SMARCA2 act conf	VP16 Luc act
COC(=O)[C@@H]1C[C@@]2(c3ccccc3)c3ccccc3N(S(=O)(=O)c3ccccc3)[C@H]2N1C(=O)CNC/C=C(\C)CCC=C(C)C	.	22.7	.	.	-6.0	.	.
O=C(Nc1cccc(-c2cnc3ccccc3n2)c1)c1ccccc1	0.5	-18.6	-82.5	-3.5	-1.8	.	.
Cn1/c(=N/NC(=O)c2ccccc2F)sc2ccccc21	-2.8	-45.6	-47.9	-2.3	8.0*	2.4	8.2*
COC(=O)c1c(-c2ccccc2)[nH]c(-c2nccc3ccccc23)c1C(=O)OC	.	-23.2	-20.5	-7.7	8.4*	-0.4	2.6
CCCCCCCCN1C(=O)[C@@H](CC(=O)N2CCCC2)C[C@@]2(C(=O)OC)C1=C[C@H](COCc1ccccc1)O[C@@H]2C	.	-1.7	.	.	-5.4	.	.
CCc1ccc(-c2cnc3ccccc3n2)cc1NC(=O)CNC(=O)c1ccccc1	-2.1	-65.0	-88.8	-5.3	8.1*	7.3	17.6*
CCC(=O)NCCCCCCNC(=O)CC	4.3	15.3	5.8	-1.1	0.8	.	.
COc1cc(OC)nc(Oc2cccc(C(F)(F)F)c2)n1	-1.1	-8.0	3.5	-9.0	1.4	.	.
CCC(=O)Nc1ccc(NC(=O)CSc2nnnn2-c2cccnc2)cc1C	-0.7	-13.3	-23.0	-8.4	9.7*	-2.1	0.9
O=C(OC12CCCN(C1)/C(=C/c1cccnc1)C2)C1CCCCC1 (centres undefined)	.	22.4	.	.	-4.0	.	.
O=C(Nc1ccc(F)cc1)OCc1cn(Cc2c(F)cccc2F)nn1	.	-1.4	.	.	-1.9	.	.
O=C(N/N=C/C=C\c1ccco1)c1ccccn1	-5.5	-21.4	-16.3	-6.1	6.2	.	.
O=C(NCc1c(F)cccc1F)C1CCCN(c2ncccn2)C1 (centres undefined)	.	-0.1	.	.	-2.3	.	.
Cc1c(-c2nc3ccccc3[nH]2)cnn1C	6.2	-13.3	-23.7	-2.0	6.9	.	.
COc1ccc(N2CC(=O)N(c3ccccc3)C2=S)cc1	-0.2	-36.7	-74.9	-2.4	11.2*	8.7*	1.3
O=C(Nc1ccc2oc(-c3ccccc3Cl)nc2c1)c1cncc(Br)c1	1.4	-41.9	-61.0	-4.1	8.1*	-0.3	4.6
CCCC1CCC2(CCCN2CCOC(=O)Nc2cccc(Cl)c2)CC1 (centres undefined)	.	-8.6	.	.	.	.	.
CC(C)C[C@H](NC(C)(C)C(=O)NC1CCCCC1)C(=O)NCC(c1ccccc1)c1ccccc1	.	20.8	.	.	.	.	.
Cc1cc(NC(=S)Nc2ccc(C)c(Cl)c2)n[nH]1	-2.3	-26.6	-50.0	-7.4	8.3*	10.4*	6.9*
C=CCNc1cccc2c1S(=O)(=O)N[C@H](Cc1ccccc1)CO2	.	5.3	.	-5.8	-1.6	.	.
COc1ccccc1/C=C/c1ccc2cccc(O)c2n1	-1.4	-51.7	-113.1	-2.6	6.1	.	.
O=C(CSc1oc(-c2ccccc2)nc1S(=O)(=O)c1ccc(F)cc1)NCC1CCCO1 (centres undefined)	2.2	-1.1	-10.0	-2.6	-3.0	.	.
N#CCC[C@H]1CC[C@]2(CCCN(C(=O)c3ccno3)C2)O1	.	-16.9	.	.	-3.5	.	.
COc1ccc(OC)c(CN2C(=O)CN(S(C)(=O)=O)CC2(C)c2nnnn2C2CCCC2)c1 (centres undefined)	.	2.5	.	.	-1.9	.	.

Screening data (PubChem)
